Test results reported in ChEMBL document CHEMBL4321819, “Simple Structural Modifications Converting a Bona fide MDM2 PROTAC Degrader into a Molecular Glue Molecule: A Cautionary Tale in the Design of PROTAC Degraders” (J Med Chem, 2019).
pIC50: −log10 of the molar value. Calls of active or inactive are those of the source. The calls are words filed in the database; no cut-off is given here.

Columns and labels:
RS4-11 [1] = experiment: Antiproliferative activity against human RS4:11 cells expressing wild type p53 assessed as cell growth inhibition after 4 days by WST-8 assay; assay type: functional, cell-based; settings: RS4-11, 96 h
Method in brief: (§1)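 Leukemia cells seeded at 10000–20000 cells/well, breast cancer lines at 5000–10000 cells/well. Serially diluted compound added, then 4 days at 37 °C, 5% CO2. Growth read with WST-8 reagent after at least 1 h, absorbance at 450 nm. RS4;11, MOLM-13 and breast lines were grown in RPMI 1640; MV-4-11 and HL-60 in IMDM; all with 10% FBS. Mean ± SE, at least three independent experiments.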

[2] = (§2) Antiproliferative activity against human RS4:11/IRMI-2 cells harboring p53 hotspot mutation Y236H/R249G assessed as cell growth inhibition after 4 days by WST-8 assay; assay type: functional, cell-based; settings: RS4-11, 96 h; method in brief: as §1
[3] = target: T1, Protein cereblon/Eukaryotic peptide chain release factor GTP-binding subunit ERF3A/DNA damage-binding protein 1/Cullin-4A (Homo sapiens) (UniProt Q96SW2+Q16531+Q13619+P15170); experiment: Protac activity at GSPT1/CUL4/DDB1/CRBN in human RS4:11 cells expressing wild type p53 assessed as decrease in GSPT1 protein level after 2 hrs by Western blot analysis; assay type: cell-based
T1 sequence (P15170 whole entry, looked up): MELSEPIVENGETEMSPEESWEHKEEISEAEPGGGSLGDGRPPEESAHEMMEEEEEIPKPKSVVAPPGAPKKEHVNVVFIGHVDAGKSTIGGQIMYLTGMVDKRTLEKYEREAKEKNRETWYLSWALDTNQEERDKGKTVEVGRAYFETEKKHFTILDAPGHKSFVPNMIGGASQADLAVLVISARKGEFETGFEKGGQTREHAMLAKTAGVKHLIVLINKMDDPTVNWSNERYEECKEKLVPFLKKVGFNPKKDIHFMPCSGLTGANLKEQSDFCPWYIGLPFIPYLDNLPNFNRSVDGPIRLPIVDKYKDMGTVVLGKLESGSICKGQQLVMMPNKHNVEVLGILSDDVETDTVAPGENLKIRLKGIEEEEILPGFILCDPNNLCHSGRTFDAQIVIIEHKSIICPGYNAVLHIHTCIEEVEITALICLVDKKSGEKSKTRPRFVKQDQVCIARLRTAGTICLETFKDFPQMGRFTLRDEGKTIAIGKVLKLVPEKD
T1 sequence (Q13619 whole entry, looked up): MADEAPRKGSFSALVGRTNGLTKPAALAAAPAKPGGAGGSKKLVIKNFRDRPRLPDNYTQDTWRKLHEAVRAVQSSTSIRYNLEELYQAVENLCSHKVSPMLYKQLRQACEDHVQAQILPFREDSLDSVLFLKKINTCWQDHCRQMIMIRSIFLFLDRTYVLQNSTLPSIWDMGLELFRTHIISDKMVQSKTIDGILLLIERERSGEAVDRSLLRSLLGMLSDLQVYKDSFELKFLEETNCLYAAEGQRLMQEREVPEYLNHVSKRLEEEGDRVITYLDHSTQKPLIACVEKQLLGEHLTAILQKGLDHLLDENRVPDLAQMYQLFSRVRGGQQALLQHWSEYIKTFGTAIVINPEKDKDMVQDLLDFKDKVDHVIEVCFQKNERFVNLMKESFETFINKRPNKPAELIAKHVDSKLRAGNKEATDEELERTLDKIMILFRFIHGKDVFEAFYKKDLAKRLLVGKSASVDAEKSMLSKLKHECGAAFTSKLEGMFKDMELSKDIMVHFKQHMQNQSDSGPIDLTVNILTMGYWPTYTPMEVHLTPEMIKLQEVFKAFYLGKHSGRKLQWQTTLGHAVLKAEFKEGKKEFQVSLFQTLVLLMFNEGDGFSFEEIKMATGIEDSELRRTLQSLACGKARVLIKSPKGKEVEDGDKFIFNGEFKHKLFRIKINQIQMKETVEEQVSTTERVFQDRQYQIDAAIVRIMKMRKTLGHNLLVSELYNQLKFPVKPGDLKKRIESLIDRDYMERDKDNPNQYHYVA
T1 sequence (Q16531 whole entry, looked up): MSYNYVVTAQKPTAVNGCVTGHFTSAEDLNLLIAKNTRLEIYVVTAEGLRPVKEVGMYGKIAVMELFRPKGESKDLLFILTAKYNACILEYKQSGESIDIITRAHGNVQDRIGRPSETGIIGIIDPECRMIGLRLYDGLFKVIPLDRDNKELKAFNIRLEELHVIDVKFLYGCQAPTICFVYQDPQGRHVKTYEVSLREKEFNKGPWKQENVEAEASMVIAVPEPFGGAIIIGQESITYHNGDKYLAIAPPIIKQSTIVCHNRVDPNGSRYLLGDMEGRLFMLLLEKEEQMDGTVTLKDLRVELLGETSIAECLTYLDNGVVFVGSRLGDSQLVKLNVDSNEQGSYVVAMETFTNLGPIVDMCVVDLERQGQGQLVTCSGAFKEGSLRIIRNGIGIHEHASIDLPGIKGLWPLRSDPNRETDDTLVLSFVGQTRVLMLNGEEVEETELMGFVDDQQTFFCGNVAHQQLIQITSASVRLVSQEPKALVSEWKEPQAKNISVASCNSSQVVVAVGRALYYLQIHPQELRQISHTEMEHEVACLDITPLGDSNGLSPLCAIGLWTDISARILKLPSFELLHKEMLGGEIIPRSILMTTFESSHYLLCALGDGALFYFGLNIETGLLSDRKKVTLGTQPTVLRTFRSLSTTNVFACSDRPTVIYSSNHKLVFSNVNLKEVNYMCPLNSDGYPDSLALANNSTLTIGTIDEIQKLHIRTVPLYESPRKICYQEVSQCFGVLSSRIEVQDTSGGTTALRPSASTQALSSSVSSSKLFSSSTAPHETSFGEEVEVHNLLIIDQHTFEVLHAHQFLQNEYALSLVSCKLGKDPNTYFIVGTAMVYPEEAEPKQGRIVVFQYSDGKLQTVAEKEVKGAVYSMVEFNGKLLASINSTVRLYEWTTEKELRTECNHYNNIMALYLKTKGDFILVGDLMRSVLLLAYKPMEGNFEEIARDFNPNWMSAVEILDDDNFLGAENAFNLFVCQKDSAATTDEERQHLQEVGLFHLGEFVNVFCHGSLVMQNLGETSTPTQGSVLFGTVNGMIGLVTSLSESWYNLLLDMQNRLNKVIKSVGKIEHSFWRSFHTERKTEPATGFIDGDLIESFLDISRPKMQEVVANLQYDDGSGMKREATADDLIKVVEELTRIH
T1 sequence (Q96SW2 whole entry, looked up): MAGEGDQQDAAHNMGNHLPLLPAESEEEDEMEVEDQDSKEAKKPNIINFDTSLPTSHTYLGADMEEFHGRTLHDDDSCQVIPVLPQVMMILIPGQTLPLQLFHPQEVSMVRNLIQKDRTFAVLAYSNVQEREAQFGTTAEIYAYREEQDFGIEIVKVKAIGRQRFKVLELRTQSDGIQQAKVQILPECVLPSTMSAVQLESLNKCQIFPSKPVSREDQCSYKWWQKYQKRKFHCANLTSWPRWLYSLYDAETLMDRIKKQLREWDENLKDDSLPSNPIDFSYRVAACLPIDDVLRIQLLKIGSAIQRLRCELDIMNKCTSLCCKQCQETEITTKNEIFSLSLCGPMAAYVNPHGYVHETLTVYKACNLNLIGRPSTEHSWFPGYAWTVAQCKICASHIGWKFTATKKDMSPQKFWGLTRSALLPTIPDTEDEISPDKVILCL
Method in brief: (§3)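 RS4;11 (wild-type p53) or RS4;11/IRMI-2 (MDM2 inhibitor-resistant derivative, mutant p53) cells kept in RPMI 1640 with 10% FBS at 37 °C, 5% CO₂. 2×10^6 cells/well treated at the indicated concentrations and times, then lysed in ice-cold lysis buffer with protease inhibitor. GSPT1 detected by Western blot with a specific antibody.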

[4] = target: T1, Protein cereblon/Eukaryotic peptide chain release factor GTP-binding subunit ERF3A/DNA damage-binding protein 1/Cullin-4A (Homo sapiens); experiment: Protac activity at GSPT1/CUL4/DDB1/CRBN in human RS4:11/IRMI-2 cells harboring p53 hotspot mutation Y236H/R249G assessed as decrease in GSPT1 protein level after 2 hrs by Western blot analysis; assay type: cell-based; method in brief: as §3
[5] = target: T2, E3 ubiquitin-protein ligase Mdm2 (Homo sapiens, UniProt Q00987); experiment: Displacement of PMDM6-F fluorescent probe from human recombinant His-tagged MDM2 (1 to 118 residues) after 15 mins by fluorescence polarization assay
Method in brief: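 Recombinant human His-tagged MDM2 (residues 1–118) with a FAM-labelled p53-based peptide as fluorescent probe; competitive fluorescence-polarization binding. Mean ± standard error from at least three independent experiments.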
Target sequence in this assay (Q00987 whole entry, the tested form may be a part): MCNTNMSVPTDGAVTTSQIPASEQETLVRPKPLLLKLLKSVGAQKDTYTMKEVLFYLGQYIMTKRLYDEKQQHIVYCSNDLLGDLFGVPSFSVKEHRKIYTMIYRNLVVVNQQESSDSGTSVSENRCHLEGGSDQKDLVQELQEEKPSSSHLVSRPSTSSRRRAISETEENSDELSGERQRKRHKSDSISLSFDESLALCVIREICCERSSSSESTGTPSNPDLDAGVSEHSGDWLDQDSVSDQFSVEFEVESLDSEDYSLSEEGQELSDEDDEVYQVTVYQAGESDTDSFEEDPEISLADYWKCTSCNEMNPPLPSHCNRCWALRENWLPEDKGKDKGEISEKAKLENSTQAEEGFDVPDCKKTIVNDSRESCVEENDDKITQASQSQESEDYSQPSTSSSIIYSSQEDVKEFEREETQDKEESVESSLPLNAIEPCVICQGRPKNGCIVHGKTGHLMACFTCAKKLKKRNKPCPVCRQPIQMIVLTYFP

RS4-11 [6] = experiment: Antiproliferative activity against human RS4:11 cells expressing wild type p53 assessed as MDM2-independent cell growth inhibition after 4 days by WST-8 assay; assay type: functional, cell-based; settings: RS4-11, 96 h; method in brief: as §1
[7] = Antiproliferative activity against human RS4:11/IRMI-2 cells harboring p53 hotspot mutation Y236H/R249G assessed as MDM2-independent cell growth inhibition after 4 days by WST-8 assay; assay type: functional, cell-based; settings: RS4-11, 96 h; method in brief: as §1
MOLM-13 = experiment: Antiproliferative activity against human MOLM13 cells expressing wild type p53 assessed as cell growth inhibition after 4 days by WST-8 assay; assay type: functional, cell-based; settings: MOLM-13, 96 h; method in brief: as §1
MV4-11 = experiment: Antiproliferative activity against human MV4-11 cells expressing wild type p53 assessed as cell growth inhibition after 4 days by WST-8 assay; assay type: functional, cell-based; settings: MV4-11, 96 h; method in brief: as §1
HL-60 = experiment: Antiproliferative activity against human HL60 cells with lack of p53 assessed as cell growth inhibition after 4 days by WST-8 assay; assay type: functional, cell-based; method in brief: as §1
Homo sapiens = organism: Homo sapiens; experiment: as §2; assay type: functional, cell-based; method in brief: as §1
MDA-MB-231 [8] = experiment: Antiproliferative activity against human MDA-MB-231 cells harboring mutant p53 assessed as cell growth inhibition after 4 days by WST-8 assay; assay type: functional, cell-based; method in brief: as §1
MDA-MB-468 [9] = experiment: Antiproliferative activity against human MDA-MB-468 cells harboring mutant p53 assessed as cell growth inhibition after 4 days by WST-8 assay; assay type: functional, cell-based; method in brief: as §1
[10] = target: T2, E3 ubiquitin-protein ligase Mdm2; experiment: Induction of MDM2 degradation in human RS4:11 cells assessed as upregulation of MDM2 at 1000 to 3000 nM after 1 hr by Western blot analysis; assay type: cell-based
Method in brief: (§4)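 Western blots of MDM2 and p53 protein were run on RS4;11 cells (wild-type p53) in RPMI 1640 with 10% FBS. 2×10^6 cells/well were treated at the indicated concentrations for 1 h or 2 h. Lysis was in ice-cold buffer with protease inhibitor, followed by probing with specific antibodies.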
Target sequence in this assay (Q00987 whole entry, looked up, the tested form may be a part): as the sequence (Q00987 whole entry, the tested form may be a part) above

[11] = target: T2, E3 ubiquitin-protein ligase Mdm2; experiment: Induction of MDM2 degradation in human RS4:11 cells assessed as upregulation of p53 at 1000 to 3000 nM after 1 hr by Western blot analysis; assay type: cell-based; method in brief: as §4
Target sequence in this assay (Q00987 whole entry, looked up, the tested form may be a part): as the sequence (Q00987 whole entry, the tested form may be a part) above

MDA-MB-231 [12] = experiment: Antiproliferative activity against human MDA-MB-231 cells assessed as cell growth inhibition after 4 days in presence of control siRNA for 2 days followed by compound treatment by WST-8 assay; assay type: functional, cell-based
Method in brief: (§5)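 MDA-MB-231 or MDA-MB-468 cells transfected for 2 days using Lipofectamine RNAiMAX with MDM2 siRNA, one of two CRBN siRNAs, or non-targeting control siRNA. Compound then added and growth read by WST-8 at 450 nm.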

MDA-MB-468 [13] = experiment: Antiproliferative activity against human MDA-MB-468 cells assessed as cell growth inhibition after 4 days in presence of control siRNA for 2 days followed by compound treatment by WST-8 assay; assay type: functional, cell-based; method in brief: as §5
MDA-MB-231 [14] = experiment: Antiproliferative activity against human MDA-MB-231 cells transfected with MDM2 siRNA assessed as cell growth inhibition after 4 days by WST-8 assay; assay type: functional, cell-based; settings: MDA-MB-231, 96 h; method in brief: as §5
MDA-MB-468 [15] = experiment: Antiproliferative activity against human MDA-MB-468 cells transfected with MDM2 siRNA assessed as cell growth inhibition after 4 days by WST-8 assay; assay type: functional, cell-based; settings: MDA-MB-468, 96 h; method in brief: as §5
RS4-11 [16] = experiment: Antiproliferative activity against human RS4:11 cells expressing wild type p53 assessed as cell growth inhibition without interaction with cereblon after 4 days by WST-8 assay; assay type: functional, cell-based; settings: RS4-11, 96 h; method in brief: as §1
[17] = Antiproliferative activity against human RS4:11/IRMI-2 cells harboring p53 hotspot mutation Y236H/R249G assessed as cell growth inhibition without interaction with cereblon after 4 days by WST-8 assay; assay type: functional, cell-based; settings: RS4-11, 96 h; method in brief: as §1
MDA-MB-231 [18] = experiment: Antiproliferative activity against human MDA-MB-231 cells harboring mutant p53 assessed as cell growth inhibition without interaction with cereblon after 4 days by WST-8 assay; assay type: functional, cell-based; settings: MDA-MB-231, 96 h
MDA-MB-468 [19] = experiment: Antiproliferative activity against human MDA-MB-468 cells harboring mutant p53 assessed as cell growth inhibition without interaction with cereblon after 4 days by WST-8 assay; assay type: functional, cell-based; settings: MDA-MB-468, 96 h
MDA-MB-231 [20] = experiment: Antiproliferative activity against human MDA-MB-231 cells transfected with CRBN siRNA LQ-021086-10-0002 assessed as cell growth inhibition after 4 days by WST-8 assay; assay type: functional, cell-based; settings: MDA-MB-231, 72 h, in the assay text read “after 3 days” for “after 4 days”; method in brief: as §5
MDA-MB-231 [21] = experiment: Antiproliferative activity against human MDA-MB-231 cells transfected with CRBN siRNA LQ-021086-11-0002 assessed as cell growth inhibition after 4 days by WST-8 assay; assay type: functional, cell-based; settings: MDA-MB-231, 96 h; method in brief: as §5
MDA-MB-468 [22] = experiment: Antiproliferative activity against human MDA-MB-468 cells transfected with CRBN siRNA LQ-021086-10-0002 assessed as cell growth inhibition after 4 days by WST-8 assay; assay type: functional, cell-based; settings: MDA-MB-468, 96 h; method in brief: as §5
MDA-MB-468 [23] = experiment: Antiproliferative activity against human MDA-MB-468 cells transfected with CRBN siRNA LQ-021086-11-0002 assessed as cell growth inhibition after 4 days by WST-8 assay; assay type: functional, cell-based; settings: MDA-MB-468, 96 h; method in brief: as §5
MDA-MB-231 [24] = experiment: Antiproliferative activity against human MDA-MB-231 cells assessed as cell growth inhibition after 4 days in presence of control siRNA for 3 days followed by compound treatment by WST-8 assay; assay type: functional, cell-based
MDA-MB-468 [25] = experiment: Antiproliferative activity against human MDA-MB-468 cells assessed as cell growth inhibition after 4 days in presence of control siRNA for 3 days followed by compound treatment by WST-8 assay; assay type: functional, cell-based
[26] = target: T1, Protein cereblon/Eukaryotic peptide chain release factor GTP-binding subunit ERF3A/DNA damage-binding protein 1/Cullin-4A (Homo sapiens); experiment: Protac activity at GSPT1/CUL4/DDB1/CRBN in human RS4:11 cells expressing wild type p53 assessed as decrease in GSPT1 protein level at 1 to 3 uM after 24 hrs by Western blot analysis; assay type: cell-based; method in brief: as §3
[27] = target: T1, Protein cereblon/Eukaryotic peptide chain release factor GTP-binding subunit ERF3A/DNA damage-binding protein 1/Cullin-4A (Homo sapiens); experiment: Protac activity at GSPT1/CUL4/DDB1/CRBN in human RS4:11/IRMI-2 cells harboring p53 hotspot mutation Y236H/R249G assessed as decrease in GSPT1 protein level at 1 to 3 uM after 24 hrs by Western blot analysis; assay type: cell-based; method in brief: as §3
[28] = target: Eukaryotic peptide chain release factor GTP-binding subunit ERF3A (Homo sapiens, UniProt P15170); experiment: Induction of GSPT1 degradation in human RS4:11 cells measured after 24 hrs by Western blot analysis; assay type: cell-based
Sequence of Eukaryotic peptide chain release factor GTP-binding subunit ERF3A (P15170 whole entry): as the sequence (P15170 whole entry, looked up) above

Row | pIC50 (RS4-11 [6]) | SMILES | pIC50 (RS4-11 [1]) | pIC50 [2] | Activity [3] | Activity [4] | pIC50 [5] | pIC50 [7] | pIC50 (MDA-MB-231 [20]) | pIC50 (MDA-MB-231 [21]) | pIC50 (MDA-MB-468 [22]) | pIC50 (MDA-MB-468 [23]) | pIC50 (MDA-MB-231 [24]) | pIC50 (MDA-MB-468 [25]) | also measured
1 | – | O=C1CCC(N2Cc3c(CCCOCCOCCOCCNC(=O)[C@@H]4NC5(CCCCC5)[C@@]5(C(=O)Nc6cc(Cl)ccc65)[C@H]4c4cccc(Cl)c4F)cccc3C2=O)C(=O)N1 (stereo not given in full) | 8.00 | 7.96 | Active | Active | – | – | – | – | – | – | – | – | –
2 | 8.39 | O=C1CCC(N2Cc3c(CCCCCNC(=O)[C@@H]4NC5(CCCCC5)[C@@]5(C(=O)Nc6ccccc65)[C@H]4c4ccccc4F)cccc3C2=O)C(=O)N1 (stereo not given in full) | – | – | – | – | < 4.70 | 8.43 | – | – | – | – | – | – | –
3 | – | O=C(O)c1ccc(NC(=O)[C@@H]2NC3(CCCCC3)[C@@]3(C(=O)Nc4cc(Cl)ccc43)[C@H]2c2cccc(Cl)c2F)cc1 | – | – | – | – | 8.02 | – | < 5.52 | < 5.52 | < 5.52 | < 5.52 | < 5.52 | < 5.52 | –
4 | 7.65 | O=C1CCC(N2Cc3c(CCCCCNC(=O)[C@@H]4NC5(CCCCC5)[C@@]5(C(=O)Nc6cc(Cl)ccc65)[C@H]4c4ccccc4)cccc3C2=O)C(=O)N1 (stereo not given in full) | – | – | – | – | < 4.70 | 7.65 | – | – | – | – | – | – | –
5 | – | O=C1CCC(N2Cc3c(CCCNC(=O)[C@@H]4NC5(CCCCC5)[C@@]5(C(=O)Nc6cc(Cl)ccc65)[C@H]4c4cccc(Cl)c4F)cccc3C2=O)C(=O)N1 (stereo not given in full) | 6.89 | 6.74 | – | – | – | – | – | – | – | – | – | – | Activity [26]: Active; Activity [27]: Active; DC50 [28]: 0.12 µM

Row | SMILES | pIC50 (RS4-11 [6]) | pIC50 (RS4-11 [1]) | pIC50 [2] | Activity [3] | Activity [4] | pIC50 [5] | pIC50 [7] | pIC50 (MDA-MB-231 [20]) | pIC50 (MDA-MB-231 [21]) | pIC50 (MDA-MB-468 [22]) | pIC50 (MDA-MB-468 [23]) | pIC50 (MDA-MB-231 [24]) | pIC50 (MDA-MB-468 [25]) | also measured
6 | CNC(=O)[C@@H]1NC2(CCCCC2)[C@@]2(C(=O)Nc3cc(Cl)ccc32)[C@H]1c1cccc(Cl)c1F | 5.83 | 6.17 | – | inactive | inactive | 7.32 | < 5.00 | < 5.52 | < 5.52 | < 5.52 | < 5.52 | < 5.52 | < 5.52 | pIC50 (MOLM-13): 5.91; pIC50 (MV4-11): 6.05; growth inhibition (GI) (HL-60): inactive; growth inhibition (GI) (Homo sapiens): inactive; growth inhibition (GI) (MDA-MB-231 [8]): inactive; growth inhibition (GI) (MDA-MB-468 [9]): inactive; Activity [10]: inactive; Activity [11]: Active; pIC50 (MDA-MB-231 [12]): < 5.00; pIC50 (MDA-MB-468 [13]): < 5.00; pIC50 (MDA-MB-231 [14]): < 5.00; pIC50 (MDA-MB-468 [15]): < 5.00; pIC50 (RS4-11 [16]): 5.95; pIC50 [17]: 5.02; pIC50 (MDA-MB-231 [18]): < 5.00; pIC50 (MDA-MB-468 [19]): < 5.00
